Data published in ChEMBL document CHEMBL2176901, “Pyrrolo[3,4-h]quinolinones a new class of photochemotherapeutic agents” (Bioorg Med Chem, 2011).
The source made the active and inactive calls. No cut-off for these calls is given here.

Experiments:
[1] = test system: Jurkat; assay: Induction of apoptosis in 3.75 J/cm'2 UV-A irradiated human Jurkat cells assessed as late apoptotic cells at 5 uM after 24 hrs by Annexin-V-FITC and propidium iodide based flow cytometry (reference value: 2.9 %); type: functional
[2] = test system: Jurkat; assay: Induction of lipid peroxidation in 3.75 J/cm'2 UV-A irradiated human Jurkat cells assessed as increase in TBARS formation after 24 hrs by thiobarbituric acid assay; type: functional, cell-based
Method in brief: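 Lipid peroxidation measured as MDA–thiobarbituric acid adducts, with BHT added to samples; calibrated to a 1,1,3,3-tetraethoxypropane standard curve; protein by Peterson method.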

[3] = test system: Jurkat; assay: Cell cycle arrest in UV-A irradiated human Jurkat cells assessed as accumulation at Sub G1 phase at 5 uM after 24 hrs by propidium iodide based flow cytometry (reference value: 0.1 %); type: functional
Method in brief: (§1)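 Exponentially growing Jurkat cells (5×10^5) irradiated with UV-A (365 nm lamp, 2.5 J/cm²) in presence of compound. After 24 h: fixed in ice-cold 70% ethanol, lysed with RNAse A, stained with PI (10 µg/ml), analysed by flow cytometry. Phases calculated on living cells; subG1 is hypodiploid DNA peak.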

[4] = test system: MCF7; assay: Phototoxicity in 2.5 J/cm'2 UV-A irradiated human MCF7 cells assessed as cell viability after 72 hrs by MTT assay in presence of radical scavenger NaN3; type: functional, cell-based
Method in brief: (§2)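 MCF-7 cells given compound plus scavenger in HBSS, 30 min at 37 °C, then UV-A (2.5 J/cm², 365 nm lamp). Medium replaced; viability by MTT after 72 h. Means ± SEM of at least three independent experiments.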

[5] = test system: Nucleic Acid; assay: Binding affinity to salmon testes DNA at drug/DNA ratio of 0.03 by linear dichroism analysis; type: nucleic-acid assay; conditions: Salmonidae
Method in brief: (§3)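 Flow linear dichroism in 10 mM phosphate buffer pH 7.2. Samples oriented in a rotating cylindrical cuvette (0.14 cm path, 800 rpm) at several drug/DNA ratios.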

[6] = Phototoxicity in 3.75 J/cm'2 UV-A irradiated human NCTC-2544 cells after 72 hrs by MTT assay; type: functional, cell-based; conditions: NCTC-2544, light or radiation study
Method in brief: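 Seeded at 5 × 10³ cells/well with 10% FBS: MCF-7 and NCTC-2544 in DMEM, LoVo in Ham's F12. Pre-incubated 18 h at 37 °C, 5% CO2. Compound (DMSO stock diluted in HBSS pH 7.2) was applied for 30 min at 37 °C, then UV-A irradiation (mainly 365 nm, 4.0 mW/cm²). Medium was restored for 72 h before MTT. IC50 is the mean ± SEM of three experiences.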

[7] = test system: Jurkat; assay: Cell cycle arrest in UV-A irradiated human Jurkat cells assessed as accumulation at G2/M phase at 10 uM after 24 hrs by propidium iodide based flow cytometry (reference value: 10.3 %); type: functional; method in brief: as §1
[8] = test system: MCF7; assay: Phototoxicity in 2.5 J/cm'2 UV-A irradiated human MCF7 cells assessed as cell viability after 72 hrs by MTT assay in presence of radical scavenger GSH; type: functional, cell-based; method in brief: as §2
[9] = test system: Jurkat; assay: Induction of apoptosis in 3.75 J/cm'2 UV-A irradiated human Jurkat cells assessed as viable cells at 10 uM after 24 hrs by Annexin-V-FITC and propidium iodide based flow cytometry (reference value: 91%); type: functional; conditions: light or radiation study, read-out: Activity
[10] = test system: Jurkat; assay: Induction of apoptosis in 3.75 J/cm'2 UV-A irradiated human Jurkat cells assessed as late apoptotic cells at 10 uM after 24 hrs by Annexin-V-FITC and propidium iodide based flow cytometry (reference value: 2.9 %); type: functional
[11] = test system: Jurkat; assay: Induction of apoptosis in 3.75 J/cm'2 UV-A irradiated human Jurkat cells assessed as early apoptotic cells at 5 uM after 24 hrs by Annexin-V-FITC and propidium iodide based flow cytometry (reference value: 1.9 %); type: functional
[12] = test system: Nucleic Acid; assay: Binding affinity to salmon testes DNA at drug/DNA ratio of 0.02 by linear dichroism analysis; type: nucleic-acid assay; conditions: Salmonidae; method in brief: as §3
[13] = Drug uptake in endoplasmic reticulum of human NCTC-2544 cells at 10 uM after 2 hrs by fluorescence microphotography; type: ADME, cell-based; conditions: nctc-2544, 2 h
Method in brief: (§4)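 NCTC-2544 cells attached in Petri dishes, given compound at 10 μM for 2 h, washed with HBSS. Then 30 min with Rhodamine 123 (mitochondria), LysoTracker RED, CellMask Orange (plasma membrane) or ER-Tracker. Blue compound fluorescence overlaid on probe images by video-confocal microscopy.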

[14] = test system: Nucleic Acid; assay: Induction of photo-induced supercoiled Escherichia coli pBR322 DNA damage at drug:DNA ratio of 1:3 by agarose gel electrophoresis in presence of mannitol; type: nucleic-acid assay
Method in brief: (§5)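 Supercoiled pBR322 (100 ng) in 10 mM phosphate buffer pH 7.2 irradiated with UV-A (3.75 J/cm²) at [DNA]/[drug] 1/3, with additives, under nitrogen or in deuterated buffer as stated. Aliquots then incubated at 37 °C with Fpg or Endo III. Run on 1% agarose in TAE, 80 V for 2 h, stained with ethidium bromide; Form I/II fractions from band densitometry.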

[15] = test system: Nucleic Acid; assay: Induction of photo-induced supercoiled Escherichia coli pBR322 DNA damage assessed as single strand break at drug:DNA ratio of 1:3 by agarose gel electrophoresis in presence of D2O buffer; type: nucleic-acid assay; method in brief: as §5
[16] = test system: Jurkat; assay: Induction of apoptosis in 3.75 J/cm'2 UV-A irradiated human Jurkat cells assessed as necrotic cells at 10 uM after 24 hrs by Annexin-V-FITC and propidium iodide based flow cytometry (reference value: 4.2 %); type: functional
[17] = test system: Jurkat; assay: Phototoxicity in 2.5 J/cm'2 UV-A irradiated human Jurkat cells after 72 hrs by MTT assay; type: functional, cell-based; conditions: light or radiation study
Method in brief: (§6)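 HL-60 and Jurkat (8×10³/well, RPMI-1640) and MCF-7, LoVo, NCTC-2544 (5×10³/well; DMEM or Ham's F12) preincubated 18 h at 37 °C, 5% CO₂. Compound in DMSO diluted in HBSS pH 7.2, 30 min at 37 °C, then UV-A at 2.5 or 3.75 J/cm². Medium replaced, 72 h incubation, MTT read-out. IC50 as mean ± SEM of three experiments.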

[18] = Drug uptake in lysosome of human NCTC-2544 cells at 10 uM after 2 hrs by fluorescence microphotography; type: ADME, cell-based; conditions: nctc-2544, 2 h; method in brief: as §4
[19] = test system: HL-60; assay: Phototoxicity in 2.5 J/cm'2 UV-A irradiated human HL60 cells after 72 hrs by MTT assay; type: functional, cell-based; conditions: HL-60, light or radiation study; method in brief: as §6
[20] = test system: Nucleic Acid; assay: Binding affinity to salmon testes DNA at 10 uM by fluorescence titration; type: nucleic-acid assay; conditions: Salmonidae
Method in brief: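 Fluorimetric titration of compound (10 μM) with increasing stDNA (0 to 100 μM) in 10 mM phosphate buffer pH 7.2; quenching of compound fluorescence monitored.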

[21] = test system: Jurkat; assay: Cell cycle arrest in UV-A irradiated human Jurkat cells assessed as accumulation at S phase at 5 uM after 24 hrs by propidium iodide based flow cytometry (reference value: 25.3 %); type: functional; method in brief: as §1
[22] = test system: Jurkat; assay: Cell cycle arrest in UV-A irradiated human Jurkat cells assessed as accumulation at G2/M phase at 5 uM after 24 hrs by propidium iodide based flow cytometry (reference value: 10.3 %); type: functional; method in brief: as §1
[23] = test system: MCF7; assay: Phototoxicity in 2.5 J/cm'2 UV-A irradiated human MCF7 cells assessed as cell viability after 72 hrs by MTT assay in presence of radical scavenger BHA; type: functional, cell-based; method in brief: as §2

CCOC(=O)c1c2c(c(C)n1C)-c1c(cc(S(=O)(=O)c3ccccc3)c(=O)n1C)CC2
Activity [1]: 11%
Activity [2]: Dose-dependent effect
Activity [3]: 10.5%
Activity [4]: inactive
Activity [5]: inactive
IC50 [6]: 1.3 µM
Activity [7]: 5.3%
Activity [8]: inactive
viability at 10 µM [9]: 45.2%
Activity [10]: 21.4%
Activity [11]: 14.4%
Activity [12]: inactive
Drug uptake [13]: Active
Activity [14]: inactive
Activity [15]: Active
Activity [16]: 8.6%
IC50 [17]: 1.2 µM
Drug uptake [18]: Active
IC50 [19]: 1.2 µM
Activity [20]: inactive
Activity [21]: 46.9%
Activity [22]: 4.2%
Activity [23]: inactive
